High-throughput results deposited in PubChem BioAssay by several laboratories.
In the library only some 2.7% were active in any assay of this set; here they are far more common.
MC4R barr agon: human MC4R agonism via beta-arrestin. P32245. 0.98% of 360,000 active. activation, % at 8.9 µM. AID 540308. U2OS MC4R beta-arrestin complementation, luminescence; percent of melanotan II response, DMSO zero;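 active = activation above a per-plate cutoff, the mean activation of sample wells on that plate plus 3 SD, cut at about 8% in these data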
Target sequence (P32245 whole entry, looked up): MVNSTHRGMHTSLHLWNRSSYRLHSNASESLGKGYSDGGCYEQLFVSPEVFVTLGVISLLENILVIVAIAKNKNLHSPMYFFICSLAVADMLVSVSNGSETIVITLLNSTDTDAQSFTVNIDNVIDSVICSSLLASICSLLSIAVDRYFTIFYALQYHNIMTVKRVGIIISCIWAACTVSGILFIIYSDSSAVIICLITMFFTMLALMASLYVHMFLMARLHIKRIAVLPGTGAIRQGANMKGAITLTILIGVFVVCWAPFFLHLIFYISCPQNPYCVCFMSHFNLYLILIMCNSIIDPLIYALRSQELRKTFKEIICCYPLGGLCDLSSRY
NR1D1 modulator: modulators of human Rev-erb alpha DNA binding; P20393; Rev-erbα–FITC-DNA binding, fluorescence polarization, 90 min; AID 1259318; 0.79% of 370,000 active; activity, % at 10 µM;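 active = activity above about 14%, limit read from the data; passing the limit was not always enough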
NR2E3 ag-1: agonists of human nuclear receptor NR2E3; inhibition of corepressor binding, % at 4.78 µM; GST-NR2E3/biotin-RetCOR TR-FRET, 1536-well; 0.12% of 320,000 active; Q9Y5X4;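 active = percent inhibition above the cutoff of mean plus 3 SD of all tested compounds, set per screening campaign, cut at about 20% in these data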
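system = GST-tagged NR2E3 plus biotinylated RetCOR corepressor | input = 1.35 nM GST-NR2E3 | also added = 7 nM biotin-RetCOR | schedule = 5 h incubation at 4 °C | measured by = TR-FRET with europium anti-GST and streptavidin-D2, 340 nm excitation | read-out = percent loss of FRET ratio relative to control wells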
MC4R antagonist: antagonists of human melanocortin 4 receptor (MC4R); P32245; MC4R-expressing cells, MTII-stimulated cAMP, LANCE TR-FRET; inhibition, % at 6.5 µM; 0.48% of 360,000 active; AID 540295;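 active = inhibition above its plate's cutoff, the mean of tested wells on that plate plus 3 SD, cut at about 29% in these data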
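System – human MC4R-expressing U2OS cells · Also added – Melanotan II · Dosing – one concentration, 6.5 µM nominal · Timing – 30-min compound, 1-h challenge, 1-h detection, room temperature · Measured by – Eu-cAMP/anti-cAMP TR-FRET, emission 671 nm · Replicates – singlicate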
NR2E3 ag-2: agonists of human NR2E3 nuclear receptor; CHO-S Gal4-NCOR/VP16-NR2E3 two-hybrid, luciferase; Q9Y5X4; 0.35% of 360,000 active; inhibition of corepressor binding, % at 3.98 µM;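 active = inhibition above the mean of all tested compounds plus 3 SD, cut at about 70% in these data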;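 also: higher means lower luciferase signal from less NR2E3 corepressor binding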
PG9 binder: binds the HIV-1 gp120 antibody PG9. TR-FRET gp120-PG9 antibody binding. inhibition, % at 6.7 µM. 0.43% of 360,000 active. AID 624416; in the data active = inhibition above about 8.5%
NR2E3 agonist cf: confirmation of human NR2E3 nuclear receptor agonists. shares compounds with NR2E3 ag-1. cell-free NR2E3 corepressor release, TR-FRET, 5 h. activation (reported as inhibition), % at 3.98 µM. 39% of 360 active. AID 2379; in the data active = activation above about 20%
PPARg-NCOR2 ag: PPARg-NCOR2 interaction agonism, NR2E3 counter-screen | shares compounds with NR2E3 ag-1 | TR-FRET PPARg-NCOR2 coregulator interaction, biochemical | inhibition, % at 3.98 µM | 45% of 360 active; in the data active = inhibition above about 20%
Hits are given with their value; i = inactive; nt = no result shown.

SMILES | MC4R barr agon | NR1D1 modulator | NR2E3 ag-1 | MC4R antagonist | NR2E3 ag-2 | PG9 binder | NR2E3 agonist cf | PPARg-NCOR2 ag
CN(C(=O)c1ccc(NC(=O)Cc2ccc(NC(=O)C3CCN(C(=O)C4CCC4)CC3)cc2)cc1)C1CC1 | i | i | i | i | i | i | nt | nt
O=C(N[C@@H]1C[C@@H]2O[C@@H](CO)CC[C@@H]2O[C@@H]1CCc1ccc(-c2cccnc2)cc1)c1cccc(F)c1 | nt | i | nt | nt | nt | nt | nt | nt
CC(C)(C)c1ccc2c(c1)OC(C(=O)N/N=C/c1ccc[nH]1)CO2 (centres undefined) | nt | i | nt | nt | nt | nt | nt | nt
COc1ccc(C(=O)OCC(=O)Nc2c(C)n(C)n(-c3ccccc3)c2=O)cc1OC | i | i | i | i | i | i | nt | nt
N#CC1=C2SCN(Cc3ccccc3)CN2C(=O)CC1c1cccs1 (centres undefined) | i | i | 22 | i | i | i | i | i
CCOC(=O)COc1cc(Br)c(/C=N/Nc2ccccc2)cc1OC | i | i | 26 | i | i | i | i | i
Cc1ccc(NC(=O)CCCCCC2NC(=O)NC2C)cc1 (centres undefined) | i | i | 87 | i | i | nt | 90 | 92
O=C(CN1CCOCC1)Nc1ncc(Cc2cccc(Cl)c2)s1 | i | i | i | i | i | i | nt | nt
COc1cc(CO)ccc1OCC(=O)Nc1ccc(Br)cc1 | i | i | i | i | i | i | nt | nt
CC1=NN(Cc2ccccc2)C(=O)C1 | i | i | 20 | i | i | i | i | i
CC1NC(=O)NC1CCCCCC(=O)Nc1ccc(F)c(Cl)c1 (centres undefined) | i | i | 90 | i | i | i | 88 | 91
Cn1c(CN2CCCCC2)c(C#N)c2ccccc21 | i | i | i | i | i | nt | nt | nt
CCc1cc(-c2cnnn2Cc2ccc3ccccc3c2)ccc1-c1cn(CC(C)C)nn1 | i | i | nt | i | i | i | nt | nt
Cn1nc(C(=O)N2CCC(C(N)=O)CC2)c2c1-c1ccccc1SC2 | i | i | 27 | i | i | i | i | i
COCCNC(=O)c1nc2c(nnn2Cc2cc(C)ccc2C)c(=O)[nH]1 | i | i | i | i | i | i | nt | nt
CCC12CN3CC(CC)(CN(C1)C3c1ccccc1Cl)C2O (centres undefined) | i | i | i | i | i | i | nt | nt
O=C(Nc1ccccc1)C1C2/C=C\CCCCC21 (centres undefined) | i | i | i | i | i | i | nt | nt
CN(C(=O)c1ccc(NC(=O)Cc2ccc(NC(=O)C3CCN(C(=O)C4CCCC4)CC3)cc2)cc1)C1CC1 | i | i | 25.3 | i | i | i | i | i
Cc1ccc(NC2SC(=O)N(Cc3cccc(C(=O)O)c3)C2=O)c(C)c1 (centres undefined) | i | i | i | i | i | i | nt | nt
Cc1cc(NC(=O)C2CC(c3ccccc3Cl)=NO2)no1 (centres undefined) | i | i | i | i | i | i | nt | nt
COc1ccc(C(CCNCc2ccc(N(C)C)cc2)c2ccccc2)cc1 (centres undefined) | i | i | i | i | i | i | nt | nt
Nc1c(C(=O)N2CCCCCC2)oc2ccccc12 | i | i | i | i | i | i | nt | nt
COc1ccccc1NC(=O)N1CCC(NC(=O)C2CCCCC2)CC1 | i | i | 32 | i | i | i | i | i
Cc1ccccc1NC(=O)Cc1nc(COC(=O)COc2cccc(C)c2C)cs1 | i | i | i | i | i | i | nt | nt
O=C1C=C(O)C(n2cncn2)C(c2ccc3c(c2)OCO3)C1 (centres undefined) | i | i | 23.7 | i | i | i | i | i
SMILES | MC4R barr agon | NR1D1 modulator | NR2E3 ag-1 | MC4R antagonist | NR2E3 ag-2 | PG9 binder | NR2E3 agonist cf | PPARg-NCOR2 ag
Cc1ccc(C(=O)C2=C(O)C(=O)N(CCCn3ccnc3)C2c2ccc(OC(C)C)cc2)o1 (centres undefined) | i | i | 28.5 | i | i | 41.1 | i | i
COc1ccc(C(CNC(=O)COc2cccc(C(F)(F)F)c2)N2CCCC2)cc1 (centres undefined) | i | i | 32 | i | i | i | i | i
CC(C)(C)c1ccc(-c2nnc(SCC3CCCCO3)n2-c2ccc(Cl)cc2)cc1 (centres undefined) | nt | i | nt | nt | nt | nt | nt | nt
COc1cc(/C=C2/C(=O)N(c3ccc([N+](=O)[O-])cc3)N=C2N2CCOCC2)ccc1O | i | i | 29 | i | i | i | i | 48
C=CCOc1ccc(/C(O)=C2\C(=O)C(=O)N(CCOC)C2c2cccnc2)cc1 (centres undefined) | i | i | 20.6 | i | i | i | i | i
COc1cccc2cc(C(=O)C3=C(O)C(=O)N(c4cc(C)on4)C3c3cccs3)oc12 (centres undefined) | i | i | 33.3 | i | i | i | 35.6 | 41.6
C=CCSc1nc(-c2ccccc2)c(C#N)c(=O)[nH]1 | i | i | 21.7 | i | i | i | i | 41.1
CCN(CC(=O)NC1CCS(=O)(=O)C1)Cc1nc2c(Br)cc(Br)cc2c(=O)[nH]1 (centres undefined) | i | i | i | i | i | i | nt | nt
O=C(Nc1nc(-c2cccs2)c(C(=O)C(F)(F)F)s1)c1ccco1 | i | i | 30 | i | i | i | 34 | 32
CCOC(=O)CCCc1sc(N)nc1-c1[nH]c(=O)[nH]c1C | i | nt | 47.9 | i | i | nt | i | i
COc1cc(C2C(C(=O)c3cc4ccccc4o3)=C(O)C(=O)N2c2cc(C)on2)cc(OC)c1OC (centres undefined) | i | i | 30.2 | i | i | i | 34.7 | 34.3
Cc1cc(/C=C2\SC(=S)NC2=O)c(C)[nH]1 | i | i | i | i | i | i | nt | nt
N#CCC(N)=C(C#N)C#N | i | i | 26 | i | i | i | i | i
COc1ccc(C=NNC(=O)c2ccccc2NS(=O)(=O)c2cccs2)cc1O | i | i | nt | i | i | i | nt | nt
Cc1ccc(-c2nnc(N3CCN(C(=O)Cn4c(=O)n(C)c5ccccc54)CC3)c3ccccc23)cc1 | i | i | i | i | i | i | nt | nt
